ChEMBL document CHEMBL1148530, “Discovery of new antitubercular oxazolyl thiosemicarbazones” (J Med Chem, 2006)
≈ marks a conversion by molar mass, not a printed value. Calls of active or inactive are those of the source. No cut-off for these calls is given here.

What was measured:
[1] = test system: Mycobacterium tuberculosis; test: Antimycobacterial activity against Mycobacterium tuberculosis H37Rv; format: functional
Method in brief: (§1)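 MIC determined by agar dilution, following the NCCLS-recommended approach, in duplicate. Strains were M. tuberculosis H37Rv and a multidrug-resistant M. tuberculosis. Concentrations were tested up to 25 µg/mL.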

Vero [2] = test: Cytotoxicity against Vero cell line; format: functional, cell-based; settings: Chlorocebus sabaeus
[3] = test system: Mycobacterium tuberculosis; test: Activity against Mycobacterium tuberculosis H37Rv infected in CD1 mouse assessed as decrease in bacterial load relative to control in spleen at 50 mg/kg, ip; format: functional; settings: route intraperitoneal
Method in brief: (§2)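 Female CD-1 mice, 6 weeks old, infected intravenously via the caudal vein with about 10⁷ viable M. tuberculosis ATCC 35801. Intraperitoneal treatment for 10 days after inoculation.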

[4] = test system: Mycobacterium tuberculosis; test: Activity against Mycobacterium tuberculosis H37Rv infected in CD1 mouse assessed as decrease in bacterial load relative to control in lung at 50 mg/kg, ip; format: functional; settings: route intraperitoneal; method in brief: as §2
[5] = test system: Mycobacterium tuberculosis; test: Antimycobacterial activity against Mycobacterium tuberculosis H37Rv at 25 ug/ml; format: functional, organism-based; method in brief: as §1
[6] = test system: Mycobacterium tuberculosis; test: Activity against Mycobacterium tuberculosis H37Rv infected in CD1 mouse assessed as decrease in bacterial load relative to control in lung at 25 mg/kg, ip; format: functional; settings: route intraperitoneal; method in brief: as §2
[7] = test system: Mycobacterium tuberculosis; test: Activity against Mycobacterium tuberculosis H37Rv infected in CD1 mouse assessed as decrease in bacterial load relative to control in spleen at 25 mg/kg, ip; format: functional; settings: route intraperitoneal; method in brief: as §2
Vero [8] = test: Selectivity index, IC50 for Vero cell line/ MIC for Mycobacterium tuberculosis H37Rv; format: functional
Method in brief: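 Vero cells were exposed to compound at 62.5 µg/mL for 72 h. Viability was read by MTT conversion to formazan. Selectivity index is the Vero IC50 divided by the agar-dilution MIC against the listed strain.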

Q: With `C/C(=N\N=C(/S)Nc1ncc(C2CCC2)o1)c1ccc(N)cc1` as the compound, how does the MIC [1] read?
A: The MIC was 0.78 µg/mL (≈ 2.37 µM).

Q: And the IC50 (Vero [2])?
A: Its IC50 is 62.5 µg/mL (≈ 190 µM).

Q: `CN(C)c1ccc(/C=N/N=C(\S)Nc2ncc(C3CCC3)o2)cc1` was tested. Which MIC [1] did it give?
A: The MIC was 3.12 µg/mL (≈ 9.08 µM).

Q: With `S=C(N/N=C(\c1ccccc1)c1ccc(Br)cc1)Nc1ncc(C2CCC2)o1` as the compound, how does the MIC [1] read?
A: The MIC was 0.05 µg/mL (≈ 0.11 µM).

Q: What about the Log10 cfu [3] of the same compound?
A: Its Log10 cfu is 5.12.

Q: What about the IC50 (Vero [2]) of the same compound?
A: The IC50 was > 62.5 µg/mL.

Q: And the Log10 cfu [4]?
A: Its Log10 cfu is 5.78.

Q: For `CC[C@@H](CO)NCCN[C@@H](CC)CO` [ETHAMBUTOL], which MIC [1] is on record?
A: The MIC was 1.56 µg/mL (≈ 7.64 µM).

Q: And the IC50 (Vero [2])?
A: Its IC50 is > 62.5 µg/mL.

Q: Which results are given for `COc1c(N2CCNC(C)C2)c(F)cc2c(=O)c(C(=O)O)cn(C3CC3)c12` (stereo not drawn) [GATIFLOXACIN]?
A: MIC [1]: 0.2 µg/mL (≈ 0.533 µM); Log10 cfu [3]: 6.24; IC50 (Vero [2]): > 62.5 µg/mL; Log10 cfu [4]: 6.02

Q: Which MIC [1] does the source give for `C/C(=N\N=C(/S)Nc1ncc(C2CCC2)o1)c1ccccc1` here?
A: The MIC was 3.12 µg/mL (≈ 9.92 µM).

Q: With `C/C(=N\N=C(/S)Nc1ncc(C2CCC2)o1)c1ccccc1O` as the compound, how does the MIC [1] read?
A: The MIC was 3.12 µg/mL (≈ 9.44 µM).

Q: `N/N=C(\S)Nc1ncc(C2CCC2)o1` was tested. Which Activity [5] did it give?
A: The Activity was “inactive”.

Q: With `O=[N+]([O-])c1cccc(/C=N/N=C(\S)Nc2ncc(C3CCC3)o2)c1` as the compound, how does the MIC [1] read?
A: The MIC was 0.78 µg/mL (≈ 2.26 µM).

Q: And the IC50 (Vero [2])?
A: The IC50 was < 62.5 µg/mL.

Q: `COc1cc(/C=N/N=C(\S)Nc2ncc(C3CCC3)o2)ccc1O` was tested. Which MIC [1] did it give?
A: Its MIC is 12.5 µg/mL (≈ 36.1 µM).

Q: How did the MIC [1] turn out when `Oc1[nH]c2ccc(F)cc2c1/N=N/C(S)=N/c1ncc(C2CCC2)o1` was run?
A: The MIC was 12.5 µg/mL (≈ 34.8 µM).

Q: With `S=C(N/N=C/c1ccc(Cl)cc1)Nc1ncc(C2CCC2)o1` as the compound, how does the MIC [1] read?
A: The MIC was 1.56 µg/mL (≈ 4.66 µM).

Q: `Oc1ccccc1/C=N/N=C(\S)Nc1ncc(C2CCC2)o1` was tested. Which MIC [1] did it give?
A: Its MIC is 6.25 µg/mL (≈ 19.8 µM).

Q: With `C/C(=N\N=C(/S)Nc1ncc(C2CCC2)o1)c1ccc(O)cc1` as the compound, how does the MIC [1] read?
A: The MIC was 3.12 µg/mL (≈ 9.44 µM).

Q: With `NNC(=O)c1ccncc1` [ISONIAZID] as the compound, how does the MIC [1] read?
A: Its MIC is 0.05 µg/mL (≈ 0.365 µM).

Q: And the IC50 (Vero [2])?
A: Its IC50 is > 62.5 µg/mL.

Q: What about the Log10 cfu [6] of the same compound?
A: Its Log10 cfu is 5.12.

Q: And the Log10 cfu [7]?
A: Its Log10 cfu is 4.11.

Q: What does the source list for `CO[C@H]1/C=C/O[C@@]2(C)Oc3c(C)c(O)c4c(O)c(c(/C=N/N5CCN(C)CC5)c(O)c4c3C2=O)NC(=O)/C(C)=C\C=C\[C@H](C)[C@H](O)[C@@H](C)[C@@H](O)[C@@H](C)[C@H](OC(C)=O)[C@@H]1C` [RIFAMPIN]?
A: MIC [1]: 0.1 µg/mL (≈ 0.122 µM); IC50 (Vero [2]): > 62.5 µg/mL

Q: Which MIC [1] does the source give for `C/C(=N\N=C(/S)Nc1ncc(C2CCC2)o1)c1ccc(C)cc1` here?
A: Its MIC is 0.78 µg/mL (≈ 2.37 µM).

Q: `COc1ccc(/C=N/N=C(\S)Nc2ncc(C3CCC3)o2)cc1` was tested. Which MIC [1] did it give?
A: Its MIC is 6.25 µg/mL (≈ 18.9 µM).

Q: `O=[N+]([O-])c1ccccc1/C=N/N=C(\S)Nc1ncc(C2CCC2)o1` was tested. Which MIC [1] did it give?
A: The MIC was 0.78 µg/mL (≈ 2.26 µM).

Q: Which MIC [1] does the source give for `O=[N+]([O-])c1ccc(/C=N/N=C(\S)Nc2ncc(C3CCC3)o2)cc1` here?
A: Its MIC is 0.39 µg/mL (≈ 1.13 µM).

Q: And the IC50 (Vero [2])?
A: Its IC50 is < 62.5 µg/mL.

Q: Which Selectivity index (Vero [8]) does the source give for `S=C(NN=C(c1ccccc1)c1ccccc1)Nc1ncc(C2CCC2)o1` here?
A: The Selectivity index was >1250.

Q: What about the MIC [1] of the same compound?
A: Its MIC is 0.1 µg/mL (≈ 0.266 µM).

Q: What about the IC50 (Vero [2]) of the same compound?
A: The IC50 was > 62.5 µg/mL.

Q: How did the MIC [1] turn out when `Oc1[nH]c2ccccc2c1/N=N/C(S)=N/c1ncc(C2CCC2)o1` was run?
A: Its MIC is 25 µg/mL (≈ 73.2 µM).

Q: What does the source list for `Cc1ccc(/C=N/N=C(\S)Nc2ncc(C3CCC3)o2)cc1`?
A: MIC [1]: 3.12 µg/mL (≈ 9.92 µM); IC50 (Vero [2]): < 62.5 µg/mL

Q: Which MIC [1] does the source give for `S=C(NN=C(Cc1ccccc1)Cc1ccccc1)Nc1ncc(C2CCC2)o1` here?
A: The MIC was 6.25 µg/mL (≈ 15.4 µM).

Q: Which MIC [1] does the source give for `C/C(=N\N=C(/S)Nc1ncc(C2CCC2)o1)c1ccc([N+](=O)[O-])cc1` here?
A: Its MIC is 0.2 µg/mL (≈ 0.556 µM).

Q: And the IC50 (Vero [2])?
A: Its IC50 is 62.5 µg/mL (≈ 174 µM).
